Results published in ChEMBL document CHEMBL1142087 (Antimicrob Agents Chemother, 2007).

Legend:
[1] = Cytotoxicity against MDCK cells; type: cell-based, Canis lupus familiaris; settings: dog
Method in brief: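 MDCK cells in MEM were exposed to eight test concentrations in half-log10 steps at 37°C. Untreated toxicity and normal-medium controls were included. CC50 was taken as the 50% cytotoxic concentration. Results are from two to five experiments.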

[2] = test system: Influenza A virus; test: Inhibition of Influenza A virus (A/gull/Pennsylvania/4175/83 (H5N1)) replication in MDCK cells by virus yield reduction assay; type: functional
[3] = test system: Influenza A virus; test: Inhibition of influenza A virus (A/duck/Minnesota/1525/1981 (H5N1)) replication in MDCK cells by virus yield reduction assay; type: functional
[4] = test system: Mus musculus; test: Effect on weight change in BALB/c mouse at 10 mg/kg/day, po twice daily for 5 days measured after 18 hrs of final treatment; type: ADME, organism-based; design: route oral; settings: in vivo
Method in brief: (§1)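 Uninfected toxicity-control BALB/c mice, 3 per dose, were dosed orally on the same schedule as infected groups. Each mouse was weighed before treatment and 18 h after the last dose. Weight change is the difference. Mice were watched for overt toxicity and death for 21 days.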

[5] = test system: Mus musculus; test: Toxicity in BALB/c mouse assessed as survival at 100 mg/kg/day, po once daily; type: organism-based; design: route oral; settings: in vivo
Method in brief: (§2)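 Uninfected female BALB/c toxicity controls (18–21 g), 3 mice per dose, were run in parallel with the infection studies and received 5-day oral treatment. Body weight was taken before treatment and 18 h after the last dose.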

[6] = test system: Mus musculus; test: Effect on weight change in BALB/c mouse at 300 mg/kg/day, po once daily for 5 days measured after 18 hrs of final treatment; type: ADME, organism-based; design: route oral; settings: in vivo; method in brief: as §1
[7] = test system: Mus musculus; test: Toxicity in BALB/c mouse assessed as survival at 300 mg/kg/day, po qid for 5 days; type: organism-based; design: route oral; settings: in vivo, 120 h; method in brief: as §2
[8] = test system: Mus musculus; test: Effect on weight change in BALB/c mouse at 100 mg/kg/day, po qid measured after 18 hrs of final treatment; type: ADME, organism-based; design: route oral; settings: in vivo; method in brief: as §1
[9] = test system: Mus musculus; test: Toxicity in BALB/c mouse assessed as survival at 100 mg/kg/day, po twice daily; type: organism-based; design: route oral; settings: in vivo; method in brief: as §2
[10] = test system: Mus musculus; test: Effect on weight change in BALB/c mouse at 30 mg/kg/day, po once daily for 5 days measured after 18 hrs of final treatment; type: ADME, organism-based; design: route oral; settings: in vivo; method in brief: as §1
[11] = test system: Mus musculus; test: Effect on weight change in BALB/c mouse at 100 mg/kg/day, po twice daily for 5 days measured after 18 hrs of final treatment; type: ADME, organism-based; design: route oral; settings: in vivo; method in brief: as §1
[12] = test system: Mus musculus; test: Effect on weight change in BALB/c mouse at 3 mg/kg/day, po twice daily for 5 days measured after 18 hrs of final treatment; type: ADME, organism-based; design: route oral; settings: in vivo; method in brief: as §1
[13] = test system: Mus musculus; test: Toxicity in BALB/c mouse assessed as survival at 300 mg/kg/day, po once daily; type: organism-based; design: route oral; settings: in vivo; method in brief: as §2
[14] = test system: Mus musculus; test: Effect on weight change in BALB/c mouse at 33 mg/kg/day, po qid measured after 18 hrs of final treatment; type: ADME, organism-based; design: route oral; settings: in vivo; method in brief: as §1
[15] = test system: Mus musculus; test: Toxicity in BALB/c mouse assessed as survival at 3 mg/kg/day, po twice daily; type: organism-based; design: route oral; settings: in vivo; method in brief: as §2
[16] = test system: Mus musculus; test: Effect on weight change in BALB/c mouse at 30 mg/kg/day, po twice daily for 5 days measured after 18 hrs of final treatment; type: ADME, organism-based; design: route oral; settings: in vivo; method in brief: as §1
[17] = test system: Mus musculus; test: Toxicity in BALB/c mouse assessed as survival at 10 mg/kg/day, po once daily; type: organism-based; design: route oral; settings: in vivo; method in brief: as §2
[18] = test system: Mus musculus; test: Effect on weight change in BALB/c mouse at 300 mg/kg/day, po qid measured after 18 hrs of final treatment; type: ADME, organism-based; design: route oral; settings: in vivo; method in brief: as §1
[19] = test system: Mus musculus; test: Effect on weight change in BALB/c mouse at 100 mg/kg/day, po once daily for 5 days measured after 18 hrs of final treatment; type: ADME, organism-based; design: route oral; settings: in vivo; method in brief: as §1
[20] = test system: Mus musculus; test: Toxicity in BALB/c mouse assessed as survival at 300 mg/kg/day, po twice daily; type: organism-based; design: route oral; settings: in vivo; method in brief: as §2
[21] = test system: Mus musculus; test: Toxicity in BALB/c mouse assessed as survival at 33 mg/kg/day, po qid for 5 days; type: organism-based; design: route oral; settings: in vivo, 120 h; method in brief: as §2
[22] = test system: Mus musculus; test: Toxicity in BALB/c mouse assessed as survival at 100 mg/kg/day, po qid for 5 days; type: organism-based; design: route oral; settings: in vivo, 120 h; method in brief: as §2
[23] = test system: Mus musculus; test: Toxicity in BALB/c mouse assessed as survival at 30 mg/kg/day, po once daily; type: organism-based; design: route oral; settings: in vivo; method in brief: as §2
[24] = test system: Mus musculus; test: Effect on weight change in BALB/c mouse at 300 mg/kg/day, po twice daily for 5 days measured after 18 hrs of final treatment; type: ADME, organism-based; design: route oral; settings: in vivo; method in brief: as §1
[25] = test system: Mus musculus; test: Effect on weight change in BALB/c mouse at 3 mg/kg/day, po once daily for 5 days measured after 18 hrs of final treatment; type: ADME, organism-based; design: route oral; settings: in vivo; method in brief: as §1
[26] = test system: Mus musculus; test: Toxicity in BALB/c mouse assessed as survival at 10 mg/kg/day, po twice daily; type: organism-based; design: route oral; settings: in vivo; method in brief: as §2
[27] = test system: Mus musculus; test: Effect on weight change in BALB/c mouse at 10 mg/kg/day, po once daily for 5 days measured after 18 hrs of final treatment; type: ADME, organism-based; design: route oral; settings: in vivo; method in brief: as §1
[28] = test system: Mus musculus; test: Toxicity in BALB/c mouse assessed as survival at 3 mg/kg/day, po once daily; type: organism-based; design: route oral; settings: in vivo; method in brief: as §2
[29] = test system: Mus musculus; test: Toxicity in BALB/c mouse assessed as survival at 30 mg/kg/day, po twice daily; type: organism-based; design: route oral; settings: in vivo; method in brief: as §2

## CC(=O)N[C@H]1[C@H]([C@H](O)[C@H](O)CO)OC(C(=O)O)=C[C@@H]1NC(=N)N [ZANAMIVIR]
[1]
  CC50: > 3610 µM
[2]
  EC90: 1.23 µM
[3]
  EC90: 0.96 µM

## NC(=O)c1nc(F)c[nH]c1=O [FAVIPIRAVIR]
[4]
  Activity: 0.1 g
[5]
  Activity: Non-toxic
[1]
  CC50: > 641 µM
[6]
  Activity: 0.4 g
[7]
  Activity: Non-toxic
[8]
  Activity: 1.1 g
[9]
  Activity: Non-toxic
[10]
  Activity: 0.7 g
[11]
  Activity: 1 g
[12]
  Activity: 0.8 g
[13]
  Activity: Non-toxic
[14]
  Activity: 0.2 g
[15]
  Activity: Non-toxic
[16]
  Activity: 0.1 g
[17]
  Activity: Non-toxic
[18]
  Activity: 0.6 g
[19]
  Activity: 0.4 g
[20]
  Activity: Non-toxic
[21]
  Activity: Non-toxic
[22]
  Activity: Non-toxic
[23]
  Activity: Non-toxic
[24]
  Activity: 0.2 g
[25]
  Activity: 0.3 g
[26]
  Activity: Non-toxic
[27]
  Activity: 0.6 g
[28]
  Activity: Non-toxic
[29]
  Activity: Non-toxic

## NC(=O)c1ncn([C@@H]2O[C@H](CO)[C@@H](O)[C@H]2O)n1 [RIBAVIRIN]
[1]
  CC50: 2340 µM
[2]
  EC90: 32 µM
[3]
  EC90: 20.1 µM
